Assay [1] relates to OVCAR. The experiment in a line: Growth inhibition of human OVCAR cells after 48 hrs by MTT assay. It is filed as functional. The procedure, abridged:
(§1)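 Cells seeded 3000/well (OVCA, SW620, H460) or 5000/well (AGS), grown 24 h, then exposed to serial dilutions (DMSO stock) for 48 h at 37 °C, 5% CO2. MTT (2 mg/ml in PBS) added for 2 h; formazan dissolved in DMSO and read at 570 nm. Inhibition = (1 − At/Ac)×100 vs vehicle; GI50 interpolated from dose–response curves; four to six separate experiments, mean ± SEM.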
(Tetrazolium assays rely on reduction of a dye to a coloured formazan, in cell work by metabolically active cells.)

The subject of assay [2] is AGS. The experiment in a line: Growth inhibition of human AGS cells after 48 hrs by MTT assay. It is filed as functional. The method in brief: as §1
For assay [3], the system named is SW-620. The experiment in a line: Growth inhibition of human SW620 cells at 40 uM after 48 hrs by MTT assay. It is filed as functional, cell-based. The procedure, abridged: (§2)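 MTT growth inhibition at the top tested concentration of 40 uM, 48 h exposure, cells seeded as for GI50 (3000/well OVCA, SW620, H460; 5000/well AGS).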
Assay [4] concerns NCI-H460. The experiment in a line: Growth inhibition of human H460 cells at 40 uM after 48 hrs by MTT assay. It is filed as functional, cell-based. The procedure, abridged: as §2
Assay [5] deals with OVCAR. Briefly: Cell cycle arrest in human OVCAR cells assessed as accumulation at sub-G1 phase at 1.2 uM after 24 hrs by propidium iodide staining-based FACS analysis. It is filed as functional. The method in brief:
(§3)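 OVCA cells given 0.5% DMSO or compound for 24 h, harvested, PBS-rinsed, fixed in 80% ethanol and held at −20 °C until analysis. Propidium iodide DNA staining and flow cytometry; apoptotic nuclei scored as the subdiploid (sub-G1) peak, given as percent of the whole population. Untreated cells served as blank.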
For orientation: A flow cytometer gives signals particle by particle.

Assay [6] has as its system OVCAR. Briefly: Cell cycle arrest in human OVCAR cells assessed as accumulation at sub-G1 phase at 2.5 uM after 24 hrs by propidium iodide staining-based FACS analysis. It is filed as functional. The method in brief:
as §3

Assay [7] has as its system OVCAR. The experiment in a line: Cell cycle arrest in human OVCAR cells assessed as accumulation at sub-G1 phase at 5 uM after 24 hrs by propidium iodide staining-based FACS analysis. It is filed as functional. The procedure, abridged: as §3
Assay [8] deals with OVCAR. The experiment in a line: Induction of apoptosis in human OVCAR cells assessed as PARP cleavage at 1.2 to 5 uM after 16 hrs by Western blot analysis. It is filed as functional, cell-based. The method in brief: (§4)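 OVCA cells treated 16 h (vehicle 1% DMSO), washed in PBS, lysed; 50 ug protein run on 15% SDS-PAGE, transferred to nitrocellulose, blocked overnight at 4 °C in TBST/5% milk. Probed with anti-PARP (1:500), anti-cleaved caspase-3, anti-cleaved caspase-9, anti-phospho-Akt, anti-Akt, anti-beta-actin (1:1000), then secondary IgG 1:10,000 for 1 h at room temperature; ECL detection. Total Akt used as reference for phospho-Akt.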
(In western blotting, separated proteins are transferred to a membrane and probed.)

Assay [9] has as its system OVCAR. Briefly: Induction of apoptosis in human OVCAR cells assessed as increase in cleaved caspase-3 level at 1.2 to 5 uM after 16 hrs by Western blot analysis. It is filed as functional, cell-based. The procedure, abridged:
as §4

Assay [10] concerns OVCAR. The experiment in a line: Induction of apoptosis in human OVCAR cells assessed as increase in cleaved caspase-9 level at 1.2 to 5 uM after 16 hrs by Western blot analysis. It is filed as functional, cell-based. The method in brief: as §4
Assay [11] deals with RAC-alpha serine/threonine-protein kinase (Homo sapiens) (UniProt P31749). The experiment in a line: Inhibition of Akt phosphorylation in human OVCAR cells at 1.2 to 5 uM after 16 hrs by Western blot analysis. It is filed as cell-based. The method in brief: as §4
RAC-alpha serine/threonine-protein kinase (Homo sapiens), sequence (P31749 whole entry): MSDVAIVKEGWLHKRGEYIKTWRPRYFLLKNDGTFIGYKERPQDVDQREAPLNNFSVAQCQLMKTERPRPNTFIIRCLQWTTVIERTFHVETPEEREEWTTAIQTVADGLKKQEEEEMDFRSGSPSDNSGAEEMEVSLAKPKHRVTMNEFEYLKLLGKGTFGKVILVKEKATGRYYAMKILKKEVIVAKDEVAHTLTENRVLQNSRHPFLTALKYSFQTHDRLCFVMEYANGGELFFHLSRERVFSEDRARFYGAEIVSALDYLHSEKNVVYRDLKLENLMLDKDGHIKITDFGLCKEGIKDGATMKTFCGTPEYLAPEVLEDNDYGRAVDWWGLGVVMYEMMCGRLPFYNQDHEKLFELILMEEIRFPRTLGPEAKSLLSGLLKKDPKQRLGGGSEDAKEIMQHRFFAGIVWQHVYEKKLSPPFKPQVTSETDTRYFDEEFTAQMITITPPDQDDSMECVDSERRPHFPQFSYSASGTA

Calls of active or inactive are those of the source. The rule behind the calls is not given here.

The GI50 is the concentration at which growth is held to half of that of the control. Read a low GI50 as greater sensitivity of the cells. With `FC(F)(F)c1ccc(-c2cc(-c3ccccc3-c3ccccc3)n[nH]2)cc1`, the 50% growth inhibitory concentration (GI50) in assay [1] came to 2.75 µM; in assay [2] it was 6.9 µM. The “growth inhibition (GI)” value in assay [3] and in assay [4] was “inactive” each time. The Activity is 11.43% in [5], 15.75% in [6] and 23.51% in [7]. Also, the outcome in [8], in [9] and in [10] was Active. Moreover, in assay [11], the inhibition entry was “Active”.

For the origin of these results see ChEMBL document CHEMBL1158554, “3,5-Diaryl-1H-pyrazole as a molecular scaffold for the synthesis of apoptosis-inducing agents” (2010).
